Laboratory results taken from ChEMBL document CHEMBL1138367, “Synthesis and in vivo evaluation of non-hepatotoxic acetaminophen analogs” (Bioorg Med Chem, 2007).
Activity calls are given as the source filed them.

Columns and labels:
[1] = system: Mus musculus; test: Hepatotoxicity in mouse assessed as plasma GPT levels at 3.7 mmol/kg, po after 24 hrs; type: toxicity, organism-based; conditions: in vivo
In short: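 C57BL/6 mice given a single 3.7 mmol/kg oral dose; plasma GPT measured spectrophotometrically 24 h later and reported as SF units/mL ± SD.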

[2] = system: Mus musculus; test: Analgesic activity in CD1 mouse assessed as acetic acid-induced writhing at 1 mmol/kg, po after 1 hr; type: functional
In short: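 Mice fasted overnight, dosed orally by esophageal cannula under brief halothane, 1 mmol/kg; 1 h reading, n = 9–16 per group. Writhing induced by ip 0.4% acetic acid, 10 mL/kg, given 25 min after drug; writhes counted for 10 min starting 5 min after injection. Expressed as % analgesia ± SEM.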

[3] = Drug level in CD1 mouse urine assessed as glucuronate level; type: ADME, tissue-based; conditions: in vivo
[4] = Drug level in CD1 mouse urine assessed as glucuronate level at 3 mmol/kg, po; type: ADME, tissue-based; conditions: in vivo
In short: (§1)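 Two-month-old CD-1 mice, fasted overnight, given a single oral 3 mmol/kg dose in Tween 20 under light halothane. Housed two per metabolic cage, with food from 6 h; urine collected on ice over 24 h. After centrifugation and filtration, analysed by HPLC–MS on a C18 column with an ammonium acetate/acetonitrile gradient; UV detection at 280, 254 and 210 nm.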

[5] = system: HepG2; test: Induction of apoptosis in HEPG2 cells at 100 uM after 6 to 8 hrs by Hoechst staining; type: functional, cell-based; conditions: Homo sapiens
In short: (§2)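 Serum-starved HEPG-2 cells were treated 6–8 h at 37 °C (100 µM). After washing with PBS, cells were stained with Hoechst (2 µM final) for 45 min at 37 °C. Apoptotic cells were detected by confocal fluorescence microscopy.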

[6] = system: Mus musculus; test: Hepatotoxicity in CD1 mouse assessed as reduction in hepatic glutathione levels at 6 mmol/kg; type: toxicity, organism-based; conditions: in vivo
In short: (§3)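 Male CD-1 mice (20–30 g), fasted, given 6 mmol/kg orally; killed 3 h later and livers perfused with heparinized saline. Liver homogenized to 5% w/v and kidney to 10% w/v in 5% MPA, then centrifuged 3000g for 10 min at 4 °C. Glutathione in supernatant measured by colorimetric kit; n = 8–12.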

[7] = system: Mus musculus; test: Analgesic activity in CD1 mouse upto 6620 umol/kg by tail flick test; type: functional, organism-based
In short: (§4)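 Oral doses given to fasted mice. A focused light beam was aimed at the tail, with intensity set for baseline latencies of 3–4 s; withdrawal latency was recorded by photoelectric cell. Testing was done blind.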

[8] = (§5) Toxicity in CD1 mouse assessed as mortality at 6 mmol/kg; type: organism-based; conditions: CD1, mouse, in vivo, 6 mmol/kg; read-out: Activity
In short: (§6)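 CD-1 mice, fasted overnight, given a single oral dose of 6 mmol/kg by esophageal cannula under brief halothane anesthesia. Deaths recorded 24 h after dosing, expressed as a fraction of the group (n = 10).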

[9] = species: Mus musculus; test: Analgesic activity in CD1 mouse by acetic acid-induced writhing test after 30 to 40 mins; type: functional
In short: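 Overnight-fasted mice given several oral doses by esophageal cannulation under brief halothane. Acetic acid 0.4% (10 mL/kg ip) injected 25 min post-dose; writhes counted over 10 min from 5 min after injection, i.e. 30–40 min after dosing. Percent analgesia vs vehicle; two-way ANOVA with Tukey; ED50 by nonlinear regression.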

[10] = system: HepG2; test: Hepatotoxicity against HEPG2 cells at 100 uM after 6 to 8 hrs by tryptan blue exclusion test; type: functional, cell-based; conditions: Homo sapiens
In short: (§7)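 HEPG-2 cells at 80% confluence were serum-starved 6–8 h (EMEM, 0.5% FBS), then exposed to the compound for 6–8 h at 37 °C. Cell toxicity was assessed by Trypan blue exclusion.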

[11] = system: Mus musculus; test: Antiinflammatory activity in CD1 mouse by carrageenan-induced paw edema method; type: functional, organism-based
In short: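 Male CD-1 mice dosed orally; 30 min later, under halothane, 50 µL 1% lambda-carrageenan in saline was injected into one hind plantar paw. Paw volume was measured by paw volume meter before and 4 h after injection, expressed as % of vehicle controls ± SEM; n = 4–5 per dose. Indomethacin 30 mg/kg po served as positive control.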

[12] = species: Mus musculus; test: Analgesic activity in CD1 mouse by formalin-induced pain model after 30 mins; type: functional; conditions: for ED50: CD1, 0.5 h
In short: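 Oral dosing (fasted, halothane, esophageal cannula) 30 min before sc injection of 30 µL 5% buffered formalin into one hind plantar paw. Paw-licking time recorded in 5-min blocks over 90 min; mice habituated to the test box 90 min the day before. Three-way ANOVA (drug × dose × time) with Tukey; ED50 by nonlinear regression.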

[13] = system: HepG2; test: Upregulation of Fas-ligand in HEPG2 cells by Western blot; type: functional, cell-based; conditions: Homo sapiens
In short: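 HEPG-2 cells at 80% confluence, serum-starved 6–8 h (EMEM, 0.5% FBS), then treated with 100 µM for the times indicated at 37 °C. Fas-ligand measured by Western blot on extracts normalised for protein (15–20 µg loaded), Fas-L-specific antibody, ECL detection, densitometric quantitation.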

[14] = system: Mus musculus; test: Hepatotoxicity in CD1 mouse assessed as increased plasma GPT levels at 6 mmol/kg; type: toxicity, organism-based; conditions: in vivo
In short: (§8)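 Male CD-1 mice (20–30 g), fasted overnight, received 6 mmol/kg orally by esophageal cannula. At 24 h, blood was collected by decapitation into heparinized syringes and plasma obtained by centrifugation at 4 °C. GPT and GOT were determined with a spectrophotometric kit; n = 8–12. Mortality was recorded at 24 h.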

[15] = system: HepG2; test: Hepatotoxicity against HEPG2 cells at 200 uM after 6 to 8 hrs by tryptan blue exclusion test; type: functional, cell-based; conditions: Homo sapiens; in short: as §7
[16] = system: Mus musculus; test: Hepatotoxicity in CD1 mouse assessed as reduction in renal glutathione levels at 6 mmol/kg; type: toxicity, organism-based; conditions: in vivo; in short: as §3
[17] = system: HepG2; test: Activation of CAR in HEPG2 cells at 100 uM by Western blot; type: functional, cell-based; conditions: Homo sapiens
In short: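 HEPG-2 cells in EMEM/NEAA/10% FBS, 37 °C, 5% CO2; at 80% confluence held 6–8 h in EMEM with 0.5% FBS, then treated at 100 µM for the times indicated. CAR detected by Western blot on cell extracts (15–20 µg protein, 8–16% gel) with human CAR-specific antibody and ECL, then quantified by densitometry.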

[18] = system: Mus musculus; test: Analgesic activity in CD1 mouse upto 6620 umol/kg by hot plate assay; type: functional, organism-based
In short: (§9)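 Oral doses given to overnight-fasted mice. Latency to lick the hind paw was recorded on a 54 ± 1 °C hot plate, with a 30 s cut-off assigned to non-responders. Testing was done blind.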

[19] = system: Mus musculus; test: Hepatotoxicity in CD1 mouse assessed as increased plasma GOT levels at 6 mmol/kg; type: toxicity, organism-based; conditions: in vivo; in short: as §8
[20] = Hepatotoxicity in C57BL/6 mouse; type: toxicity, organism-based; conditions: in vivo
[21] = Drug level in CD1 mouse urine assessed as 2-{[(4-Hydroxyphenylcarbamoyl)methyl]sulphamoyl}benzoic acid level at 3 mmol/kg, po; type: ADME, tissue-based; conditions: in vivo; in short: as §1
[22] = system: Mus musculus; test: Analgesic activity in CD1 mouse upto 3010 umol/kg by tail flick test; type: functional, organism-based; in short: as §4
[23] = system: HepG2; test: Induction of apoptosis in HEPG2 cells by Hoechst staining; type: functional, cell-based; conditions: Homo sapiens; in short: as §2
[24] = system: Mus musculus; test: as §5; type: organism-based; conditions: mouse, in vivo; in short: as §6
[25] = Drug level in CD1 mouse urine assessed as unmetabolized fractions at 3 mmol/kg, po; type: ADME, tissue-based; conditions: read-out: Activity; in short: as §1
[26] = system: HepG2; test: Hepatotoxicity against HEPG2 cells after 6 to 8 hrs by tryptan blue exclusion test; type: functional, cell-based; conditions: Homo sapiens; in short: as §7
[27] = system: Mus musculus; test: Hepatotoxicity in CD1 mouse assessed as hepatic glutathione levels at 6 mmol/kg; type: toxicity, organism-based; conditions: in vivo
In short: (§10)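 Male CD-1 mice (20–30 g), fasted overnight, received 6 mmol/kg orally by esophageal cannula under brief halothane anesthesia, or vehicle. At 3 h the livers were saline-perfused. Liver was homogenized 5% w/v and kidney 10% w/v in 5% MPA, then centrifuged 3000g for 10 min at 4 C. Supernatant glutathione read colorimetrically. n = 8–12.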

[28] = system: Mus musculus; test: Analgesic activity in CD1 mouse upto 3010 umol/kg by hot plate assay; type: functional, organism-based; in short: as §9
[29] = system: Mus musculus; test: Hepatotoxicity in CD1 mouse assessed as plasma GPT levels at 6 mmol/kg; type: toxicity, organism-based; conditions: in vivo
In short: (§11)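 CD-1 mice, fasted overnight, dosed orally with 6 mmol/kg by esophageal cannula under brief halothane anesthesia, or vehicle. Blood collected after decapitation at 24 h into heparinized syringes. Plasma spun 3000 rpm for 10 min at 4 C. GPT and GOT activity measured with a spectrophotometric kit. n = 8–12.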

[30] = system: Mus musculus; test: Hepatotoxicity in CD1 mouse assessed as renal glutathione levels at 6 mmol/kg; type: toxicity, organism-based; conditions: in vivo; in short: as §10
[31] = system: Mus musculus; test: Hepatotoxicity in CD1 mouse assessed as plasma GOT levels at 6 mmol/kg; type: toxicity, organism-based; conditions: in vivo; in short: as §11

## O=C(CCN1C(=O)c2ccccc2S1(=O)=O)Nc1ccc(O)cc1
[1]
  Activity: 28.85 U/ml
[2]
  Activity: 43.8%

## O=C(CNS(=O)(=O)c1ccccc1C(=O)O)Nc1ccc(O[C@@H]2O[C@H](C(=O)O)[C@@H](O)[C@H](O)[C@H]2O)cc1
[3]
  Activity: 23.7%

## O=C(CN1C(=O)c2ccccc2S1(=O)=O)Nc1ccc(O[C@@H]2O[C@H](C(=O)O)[C@@H](O)[C@H](O)[C@H]2O)cc1
[4]
  Activity: 32%

## O=C(CCCCN1C(=O)c2ccccc2S1(=O)=O)Nc1ccc(O)cc1
[1]
  Activity: 44.16 U/ml
[2]
  Activity: 32.56%

## CC(=O)Nc1ccc(O)cc1 [ACETAMINOPHEN]
[1]
  Activity: 299.01 U/ml
[5]
  Activity: Active
[6]
  Activity: Active
[7]
  Activity: inactive
[2]
  Activity: 61.32%
[8]
  mortality: 40%
[9]
  Activity: Dose-dependent effect
  ED50: 1290 µmol/kg
[10]
  Activity: Active
[11]
  Activity: inactive
[12]
  Activity: Dose-dependent effect
  ED50: 1900 µmol/kg
[13]
  Activity: Active
[14]
  Activity: Active
[15]
  Activity: Active
[16]
  Activity: Active
[17]
  Activity: Active
[18]
  Activity: inactive
[19]
  Activity: Active
[20]
  LD50: 3700 µmol/kg

## O=C(CCCCCN1C(=O)c2ccccc2S1(=O)=O)Nc1ccc(O)cc1
[1]
  Activity: 29.52 U/ml
[2]
  Activity: 53.72%

## O=C(CNS(=O)(=O)c1ccccc1C(=O)O)Nc1ccc(O)cc1
[21]
  Activity: 38.6%

## O=C(CN1C(=O)c2ccccc2S1(=O)=O)Nc1ccc(O)cc1
[22]
  Activity: inactive
[23]
  Activity: inactive
[1]
  Activity: 30.5 U/ml
[2]
  Activity: 62.42%
[24]
  Activity: Not Active
[9]
  Activity: Dose-dependent effect
  ED50: 640 µmol/kg
[25]
  dose excreted: 0.9%
[26]
  Activity: inactive
[11]
  Activity: inactive
[12]
  Activity: Dose-dependent effect
  ED50: 260 µmol/kg
[13]
  Activity: inactive
[27]
  Activity: Not Active
[17]
  Activity: inactive
[28]
  Activity: inactive
[29]
  Activity: Not Active
[30]
  Activity: Not Active
[31]
  Activity: Not Active

## O=C(CCCN1C(=O)c2ccccc2S1(=O)=O)Nc1ccc(O)cc1
[1]
  Activity: 82.62 U/ml
[2]
  Activity: 28.9%
